Results: the RNAGym collection of RNA variant scans (doi:10.1126/science.aae0568)
Fewer inactive variants are shown than the library holds.

B1: tRNA (parent)
chain: GUUCCGUUGGCGUAAUGGUAACGCGUCUCCCUCCUAAGGAGAAGACUGCGGGUUCGAGUCCCGUACGGAACG

Variants of: B1
Assay: yeast fitness relative to wild type (ratio to wild type); higher = fitter; tRNA-Arg(CCU), competitive growth, 37 C, YPD
In short: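 For this measurement, the tRNA-Arg(CCU) gene was varied by chemical synthesis at a 3% per-site mutation rate across 69 sites, and each variant was placed at the native genomic locus in Saccharomyces cerevisiae. The pooled strains went through a 24-hour competition in YPD at 37°C in six parallel replicates, with amplicons from start and end populations read by 100-nucleotide paired-end sequencing. Darwinian fitness relative to wild type followed from the change in each genotype's frequency. Genotypes needed ≥ 100 starting reads, and estimates < 0.5 were set to 0.5.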
Work on C11U G50A G63A A65U yielded a yeast fitness of no more than 0.5. In the case of C11U C22U A70G, the yeast fitness is reported as 0.644. In the case of C11U C55A U64C, the yeast fitness is reported as no more than 0.5. In the case of C11U A15G A69C, the yeast fitness is reported as 0.75. C11U C29U G67A showed a yeast fitness of 0.57. Work on C11U A43U C66U yielded a yeast fitness of 0.555. With C11U A57U A69U the yeast fitness was 0.613. C11U A15U C31A U32A A57G G67A showed a yeast fitness of no more than 0.5. In the case of C11U G18C A43C G52A, the yeast fitness is reported as no more than 0.5. C11U C33G A36U A42G gave a yeast fitness of no more than 0.5. C11U A21G U35C gave a yeast fitness of 0.538. In the case of C11U U16A C22A C24G A45U U47A, the yeast fitness is reported as no more than 0.5. For C11U A42G C60A, the yeast fitness was no more than 0.5. With C11U A21U G39C C55U the yeast fitness was no more than 0.5. With C11U G44C the yeast fitness was 0.974. For C11U G44A, the yeast fitness was 1.03. With C11U A36C C46G the yeast fitness was no more than 0.5. C11U G18A A37G showed a yeast fitness of no more than 0.5. C11U G17A showed a yeast fitness of 0.961. C11U U13A A57U U64G A65G showed a yeast fitness of no more than 0.5. In the case of C11U C55G G63C G67C, the yeast fitness is reported as no more than 0.5. C11U G18C C24G C46A showed a yeast fitness of 0.537. Work on C11U G17C A20C yielded a yeast fitness of no more than 0.5. Work on C11U A21G A37U A40G G41A yielded a yeast fitness of no more than 0.5. C11U C29U C30G gave a yeast fitness of 0.549. Work on C11U C22G U28A C31G C55A G68C yielded a yeast fitness of no more than 0.5. In the case of C11U C33U, the yeast fitness is reported as 0.724. C11U C33G showed a yeast fitness of 0.734. In the case of C11U C30G, the yeast fitness is reported as 0.694. C11U C34G A37U gave a yeast fitness of no more than 0.5. In the case of C11U U13C A43C, the yeast fitness is reported as 0.682. Work on C11U C29U A57U C61U yielded a yeast fitness of no more than 0.5. C11U G48C showed a yeast fitness of 0.882. C11U G48U gave a yeast fitness of 0.853. C11U C29G C33U G39U C60U A65U A69U gave a yeast fitness of no more than 0.5. With C11U A57U the yeast fitness was 0.677. C11U U19A G63C showed a yeast fitness of 0.53. C11U A36U gave a yeast fitness of 0.606. C11U A36C showed a yeast fitness of 0.641. C11U A37C C66U showed a yeast fitness of 0.611. C11U C33G A65C gave a yeast fitness of 0.694. In the case of C11U A36G G48C A65C, the yeast fitness is reported as 0.675. Variant C11U C30U C49U has a yeast fitness of 0.646. C11U C30A C49U G67U showed a yeast fitness of no more than 0.5. With C11U A15U C34A the yeast fitness was 0.588. C11U C27G C31G G39C G56A C61A A69G gave a yeast fitness of 0.641. In the case of C11U C31G C34G A43U G68C, the yeast fitness is reported as 0.571. For C11U G25C C31U, the yeast fitness was 0.679. Variant C11U G68A has a yeast fitness of 0.878. In the case of C11U U13A C46G C62G, the yeast fitness is reported as no more than 0.5. For C11U U19A, the yeast fitness was 0.992. Work on C11U G25A C62U A70C yielded a yeast fitness of 0.67. C11U C24G C27G G52A gave a yeast fitness of 0.551. C11U A70G showed a yeast fitness of 0.978. In the case of C11U A15U G38A, the yeast fitness is reported as no more than 0.5. C11U U13A U16A U54A gave a yeast fitness of 0.711. In the case of C11U G18A G41C, the yeast fitness is reported as no more than 0.5. Work on C11U C62G G63A yielded a yeast fitness of 0.529. C11U G44A C62U gave a yeast fitness of 0.762. For C11U C22U C66U, the yeast fitness was 0.517. With C11U C27G A36G G63C C66U the yeast fitness was no more than 0.5. In the case of C11U A15U G52A C61G, the yeast fitness is reported as no more than 0.5. For C11U G67A A69U, the yeast fitness was 0.652. Variant C11U G25C A36U has a yeast fitness of 0.547. For C11U U19A A43U A65U, the yeast fitness was 0.53. Work on C11U A45C C49U yielded a yeast fitness of 0.765. C11U C30U A65C gave a yeast fitness of no more than 0.5. C11U C31U A65C showed a yeast fitness of 0.52. C11U U19C G67C gave a yeast fitness of 0.566. C11U A40C G68A showed a yeast fitness of 0.733. C11U A15G G63C C66U gave a yeast fitness of no more than 0.5. C11U U13C U28C A42U C55A G56A showed a yeast fitness of no more than 0.5. For C11U C33U G48A, the yeast fitness was 0.58. With C11U A21U C27A C34A A36U U47C the yeast fitness was no more than 0.5. Work on C11U U13C A15G C46A yielded a yeast fitness of 0.631. In the case of C11U C22A, the yeast fitness is reported as 0.882. Work on C11U A20C C29G A42G G56C G58A yielded a yeast fitness of no more than 0.5. Variant C11U C22G G52C G56C has a yeast fitness of no more than 0.5. C11U U16A gave a yeast fitness of 0.819. With C11U U13A G25A U28A C31A A43C C60G C61G C62U the yeast fitness was 0.581. Variant C11U G38C has a yeast fitness of 0.715. C11U C27A G56C C62A A65C showed a yeast fitness of no more than 0.5. C11U C46G showed a yeast fitness of 0.986. Variant C11U G23A has a yeast fitness of 0.952. For C11U G17A U35A G38A C61G, the yeast fitness was no more than 0.5. Variant C11U G50A A69C has a yeast fitness of 0.522. C11U C27U C31A U35C C55G C66U A70C showed a yeast fitness of 0.512. C11U A21C A43G gave a yeast fitness of no more than 0.5. In the case of C11U U16C U19C C62U A70G, the yeast fitness is reported as 0.524. With C11U G23C C31G C60G A65U the yeast fitness was no more than 0.5. With C11U G25C A40U C49G G63C the yeast fitness was no more than 0.5. Work on C11U C62U A70G yielded a yeast fitness of 0.753. Work on C11U G50A C66A yielded a yeast fitness of no more than 0.5. In the case of C11U C29U G39A, the yeast fitness is reported as 0.619. C11U G41A G58A gave a yeast fitness of 0.768. C11U A15U G51A G56C showed a yeast fitness of no more than 0.5. In the case of C11U G52C, the yeast fitness is reported as 0.707. Work on C11U G52A yielded a yeast fitness of 0.827. C11U C24G C33A A40C A69C gave a yeast fitness of 0.72. C11U A15U U19G A20G G67C gave a yeast fitness of no more than 0.5. C11U A21U A69C gave a yeast fitness of 0.772. For C11U C31A A37G, the yeast fitness was no more than 0.5. Variant C11U U13A C22G C24A C46G C55U has a yeast fitness of no more than 0.5. In the case of C11U U19C A20U A42C A65C A69U, the yeast fitness is reported as no more than 0.5. Work on C11U C33G U47A U64G yielded a yeast fitness of 0.552. C11U A37U G38A gave a yeast fitness of no more than 0.5. In the case of C11U U13A A40C U64C, the yeast fitness is reported as no more than 0.5. C11U C31A G67A showed a yeast fitness of no more than 0.5. Work on C11U G17U C27U C31A U35C C55G C66U A70C yielded a yeast fitness of no more than 0.5. Variant C11U C22U G44C has a yeast fitness of 0.553. Variant C11U A20G U35A has a yeast fitness of no more than 0.5. Variant C11U G12A C31U U53C A65C has a yeast fitness of no more than 0.5. With C11U A15G C27G G56C the yeast fitness was no more than 0.5. C11U A15U C33A gave a yeast fitness of no more than 0.5. In the case of C11U A21G C62U, the yeast fitness is reported as 0.648. With C11U A21U C27A the yeast fitness was 0.576. Work on C11U C29U C66A yielded a yeast fitness of 0.553. Variant C11U C29U C66G has a yeast fitness of no more than 0.5. Variant C11U G50A has a yeast fitness of 0.81. For C11U C29G C31U G58U A65G G67A, the yeast fitness was no more than 0.5. Work on C11U U13A G48A yielded a yeast fitness of 0.59. Work on C11U C31G A43C yielded a yeast fitness of 0.654. For C11U G39C, the yeast fitness was 0.68. In the case of C11U A36U G58A G67C, the yeast fitness is reported as no more than 0.5. Variant C11U C24A A43G C62A has a yeast fitness of no more than 0.5. Variant C11U C22G C29G G41A has a yeast fitness of no more than 0.5. C11U C24G C61A G67A showed a yeast fitness of no more than 0.5. C11U C31A A57C showed a yeast fitness of no more than 0.5. C11U A43C G68A showed a yeast fitness of 0.545. Work on C11U C33U A70U yielded a yeast fitness of 0.612. C11U C49G showed a yeast fitness of 0.892. C11U A40U C46A gave a yeast fitness of 0.74. For C11U A40U C46U, the yeast fitness was 0.637. Work on C11U C31G A45G G56U yielded a yeast fitness of no more than 0.5. Work on C11U C34A A36C G68C yielded a yeast fitness of no more than 0.5. Variant C11U A15G C27G has a yeast fitness of 0.544. C11U G48A G51C C60A U64C gave a yeast fitness of 0.887. Variant C11U G12A A14G U53C has a yeast fitness of no more than 0.5. In the case of C11U C46U U59C, the yeast fitness is reported as 0.767. For C11U A20G U59A, the yeast fitness was 0.514. In the case of C11U C27U C46U A57U, the yeast fitness is reported as 0.647. Variant C11U G18C C29A G67C has a yeast fitness of no more than 0.5. C11U G50A G56A gave a yeast fitness of 0.781. In the case of C11U C30U G48C G68C, the yeast fitness is reported as no more than 0.5. Work on C11U U19G C27U C29G yielded a yeast fitness of no more than 0.5. C11U U19C C22G G25C C33U G39C C62G gave a yeast fitness of no more than 0.5. For C11U C22G C34A C49U, the yeast fitness was no more than 0.5. Variant C11U A43U A70U has a yeast fitness of 0.764. Variant C11U C29U U35C has a yeast fitness of no more than 0.5. C11U C60U C62G showed a yeast fitness of 0.588. Work on C11U C60U C62U yielded a yeast fitness of no more than 0.5. Work on C11U A15U C27G yielded a yeast fitness of 0.529. C11U C31G C34G A43U G68C A69G gave a yeast fitness of 0.532. C11U A40C U53A A69C A70U showed a yeast fitness of no more than 0.5. Variant C11U A43U has a yeast fitness of 0.907. C11U A43C gave a yeast fitness of 0.686. For C11U C30A U35A G38A C61G, the yeast fitness was no more than 0.5. Variant C11U U13C C29U A37C U54A C62U G68A has a yeast fitness of no more than 0.5. Work on C11U A20C C22G A65G A70C yielded a yeast fitness of no more than 0.5. For C11U G18A A36U G48C, the yeast fitness was no more than 0.5. In the case of C11U A21U G50C, the yeast fitness is reported as 0.788. In the case of C11U C34U G38A G44C, the yeast fitness is reported as 0.541. Variant C11U A15U U26C C49A has a yeast fitness of no more than 0.5. In the case of C11U C24U C34G A70G, the yeast fitness is reported as no more than 0.5. C11U G39C C62U G63C gave a yeast fitness of no more than 0.5. Work on C11U C55A G58C yielded a yeast fitness of no more than 0.5. In the case of C11U A15G C46U, the yeast fitness is reported as 0.961.
